Active and inactive are the calls of the source. The calls are words filed in the database; no cut-off is given here.
Columns and labels:
[1] = Inhibition of Staphylococcus aureus biotin protein ligase assessed as reduction in 3H-biotin incorporation into Staphylococcus aureus pyruvate carboxylase biotin domain after 10 mins by liquid scintillation counting analysis
Method in brief: (§1)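 Recombinant S. aureus BPL; enzymatic incorporation of radiolabeled biotin onto an acceptor protein measured across varying inhibitor concentrations to give IC50. Ki calculated from IC50 assuming competitive inhibition versus biotin, using the known KM for biotin.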

[2] = molecular target: T1, Biotin--protein ligase (Homo sapiens, UniProt P50747); assay: Inhibition of human biotin protein ligase assessed as reduction in 3H-biotin incorporation into pyruvate carboxylase biotin domain after 10 mins by liquid scintillation counting analysis
T1 sequence (P50747 whole entry): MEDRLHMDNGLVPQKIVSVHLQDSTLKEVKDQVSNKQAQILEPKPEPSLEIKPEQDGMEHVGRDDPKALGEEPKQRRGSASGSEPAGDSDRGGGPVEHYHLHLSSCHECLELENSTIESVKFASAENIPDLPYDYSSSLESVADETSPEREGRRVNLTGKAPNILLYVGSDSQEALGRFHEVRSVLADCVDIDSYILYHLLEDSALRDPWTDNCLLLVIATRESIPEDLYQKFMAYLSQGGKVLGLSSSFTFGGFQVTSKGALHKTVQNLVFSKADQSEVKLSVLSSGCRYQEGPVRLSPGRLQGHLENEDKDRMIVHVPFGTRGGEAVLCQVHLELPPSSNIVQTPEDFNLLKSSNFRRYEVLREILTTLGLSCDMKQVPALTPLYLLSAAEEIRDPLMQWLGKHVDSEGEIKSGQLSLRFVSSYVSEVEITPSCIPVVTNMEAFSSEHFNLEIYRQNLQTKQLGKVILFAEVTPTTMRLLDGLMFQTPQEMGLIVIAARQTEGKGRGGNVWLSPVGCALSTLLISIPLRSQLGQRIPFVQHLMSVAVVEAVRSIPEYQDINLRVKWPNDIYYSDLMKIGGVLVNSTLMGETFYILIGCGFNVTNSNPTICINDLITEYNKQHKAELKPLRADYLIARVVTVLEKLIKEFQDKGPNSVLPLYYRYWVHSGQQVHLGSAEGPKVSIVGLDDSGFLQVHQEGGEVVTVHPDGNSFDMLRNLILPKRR
Method in brief: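 Recombinant human BPL; radiolabeled biotin transfer onto an acceptor protein measured with 100 μM compound included in the assay medium.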

[3] = system: Staphylococcus aureus; assay: Growth inhibition of Staphylococcus aureus ATCC 49775 after 16 to 20 hrs by microbroth dilution method relative to control; format: functional; parameters: concentration or dose not given beside the values
Method in brief: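 S. aureus ATCC 49775 cultured with compound; growth read spectrophotometrically at 600 nm 20 h post-treatment. Activity called where culture optical density fell by >40% relative to nontreated controls.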

[4] = Cytotoxicity against human HepG2 cells assessed as decrease in cell viability at 40 ug/ml after 24 to 48 hrs by WST-1 assay; format: toxicity, cell-based
Method in brief: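 Cultured HepG2 cells (ATCC HB-8065) exposed to compound at a single concentration of 40 μg/mL to assess cytotoxicity.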

[5] = system: Staphylococcus aureus; assay: Growth inhibition of Staphylococcus aureus RN4220 harboring pCN51 at 16 ug/ml measured every 30 mins for 16 hrs; format: functional
Method in brief: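 Cultures grown in medium with 16 μg/mL compound for 16 h; optical density read every 30 min and compared with nontreated controls. Part of a target-overexpression test of the BPL mechanism.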

[6] = Inhibition of Staphylococcus aureus C-terminal His6-tagged biotin protein ligase assessed as reduction in 3H-biotin incorporation into biotin domain of substrate; method in brief: as §1
[7] = Selectivity ratio of Ki for Staphylococcus aureus C-terminal His6-tagged biotin protein ligase to Ki for human C-terminal His6-tagged biotin protein ligase
Method in brief: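 Recombinant S. aureus and human BPLs; enzymatic incorporation of radiolabeled biotin onto an acceptor protein measured across varying compound concentrations. IC50 converted to Ki assuming competition with biotin, using the known biotin KM. Human enzyme tested with 100 μM compound in the assay.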

Compound | Ki [2] [µM] | Ki [1] [µM] | growth inhibition (GI) [3] [%] | Activity [4] [µg/mL] | growth inhibition (GI) [5] | Ki [6] [µM] | Ratio Ki [7]
O=C1N[C@H]2[C@H](CS[C@H]2CCCCCc2cn(Cc3cccc(I)c3)nn2)N1 | > 16 | > 10 |  |  |  |  | 
COc1cccc(Cn2cc(CCCCC[C@@H]3SC[C@@H]4NC(=O)N[C@@H]43)nn2)c1 | > 16 | 1.1 |  |  |  |  | 
COc1ccc(Cn2cc(CCCCC[C@@H]3SC[C@@H]4NC(=O)N[C@@H]43)nn2)cc1 | > 16 | > 10 |  |  |  |  | 
O=C1N[C@H]2[C@H](CS[C@H]2CCCCCc2cn(Cc3cccc(F)c3)nn2)N1 | > 16 | 0.28 | >40 | > 40 | Active |  | 
Nc1ccccc1Cn1cc(CCCCC[C@@H]2SC[C@@H]3NC(=O)N[C@@H]32)nn1 | > 16 | 1.48 | >40 |  | Active |  | 
O=C1N[C@H]2[C@H](CS[C@H]2CCCCCc2cn(Cc3ccccc3F)nn2)N1 | > 16 | > 10 |  |  |  |  | 
O=C1N[C@H]2[C@H](CS[C@H]2CCCCCc2cn(Cc3ccc(F)cc3)nn2)N1 | > 16 | 0.6 | >40 | > 40 |  |  | 
O=C1N[C@H]2[C@H](CS[C@H]2CCCCCc2cn(Cc3ccc(O)cc3)nn2)N1 | > 16 | 1.59 |  |  |  |  | 
Cc1ccc(Cn2cc(CCCCC[C@@H]3SC[C@@H]4NC(=O)N[C@@H]43)nn2)cc1 | > 16 | > 10 |  |  |  |  | 
O=C1N[C@H]2[C@H](CS[C@H]2CCCCCc2cn(Cc3ccc(C(F)(F)F)cc3)nn2)N1 | > 16 | > 10 |  |  |  |  | 
O=C1N[C@H]2[C@H](CS[C@H]2CCCCCc2cn(Cc3ccc(Cl)cc3)nn2)N1 | > 16 | 1.1 | >40 | > 40 |  |  | 
O=C1N[C@H]2[C@H](CS[C@H]2CCCCCc2cn(Cc3ccc(I)cc3)nn2)N1 | > 16 | 0.56 | >40 |  |  |  | 
Cc1cccc(Cn2cc(CCCCC[C@@H]3SC[C@@H]4NC(=O)N[C@@H]43)nn2)c1 | > 16 | 0.71 | >40 |  |  |  | 
O=C1N[C@H]2[C@H](CS[C@H]2CCCCCc2cn(Cc3ccc(F)c(F)c3)nn2)N1 | > 16 | > 10 |  |  |  |  | 
O=C1N[C@H]2[C@H](CS[C@H]2CCCCCc2cn(Cc3ccccc3Br)nn2)N1 | > 16 | 0.96 | >40 |  |  |  | 
Cc1ccc2oc(=O)n(CCCCn3cc(CCCCC[C@@H]4SC[C@@H]5NC(=O)N[C@@H]54)nn3)c2c1 |  |  |  |  |  | 0.09 | > 1000
COc1ccccc1Cn1cc(CCCCC[C@@H]2SC[C@@H]3NC(=O)N[C@@H]32)nn1 | > 16 | 0.53 |  |  |  |  | 

More lines, main results first:

Ki [2] [µM] | Compound | Ki [1] [µM] | growth inhibition (GI) [3] [%] | Activity [4] [µg/mL] | growth inhibition (GI) [5] | Ki [6] [µM] | Ratio Ki [7]
> 16 | O=C1N[C@H]2[C@H](CS[C@H]2CCCCCc2cn(Cc3cccc(Cl)c3)nn2)N1 | 0.39 | >40 | > 40 |  |  | 
> 16 | O=C1N[C@H]2[C@H](CS[C@H]2CCCCCc2cn(Cc3cccc(C(F)(F)F)c3)nn2)N1 | > 10 |  |  |  |  | 
> 16 | CC(C)(C)c1ccc(Cn2cc(CCCCC[C@@H]3SC[C@@H]4NC(=O)N[C@@H]43)nn2)cc1 | 1.1 | >40 |  |  |  | 
> 16 | O=C1N[C@H]2[C@H](CS[C@H]2CCCCCc2cn(Cc3ccccc3Cl)nn2)N1 | > 10 |  |  |  |  | 
> 16 | Nc1ccc(Cn2cc(CCCCC[C@@H]3SC[C@@H]4NC(=O)N[C@@H]43)nn2)cc1 | > 10 |  |  |  |  | 
> 16 | Nc1cccc(Cn2cc(CCCCC[C@@H]3SC[C@@H]4NC(=O)N[C@@H]43)nn2)c1 | > 10 |  |  |  |  | 
> 16 | O=C1N[C@H]2[C@H](CS[C@H]2CCCCCc2cn(Cc3cccc(O)c3)nn2)N1 | > 10 |  |  |  |  | 
> 16 | O=C1N[C@H]2[C@H](CS[C@H]2CCCCCc2cn(Cc3ccc(C(=O)O)cc3)nn2)N1 | 0.67 |  |  |  |  | 
> 16 | O=C1N[C@H]2[C@H](CS[C@H]2CCCCCc2cn(Cc3ccccc3O)nn2)N1 | > 10 |  |  |  |  | 
